# Data reported in ChEMBL document CHEMBL5303300, “EUbOPEN Chemogenomics Library - Multiplex” (2023).
# “And” between values parts separate entries of the source, which are not always exact repeats. Equal entries are not always repeated.
# Legend:
# Fibroblast = assay: Multiplex assay against human fibroblast; type: toxicity, cell-based; conditions: number of replicates 2
# Procedure, shortened: (§1)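 Live cells were stained at seeding with Hoechst33342, BioTracker Green Microtubule Cytoskeleton Dye, MitoTracker Red and Annexin V Alexa Fluor 680, then imaged on a CQ1 microscope at 37°C and 5% CO2 after compound addition. CellPathfinder machine-learning gating split cells into Hoechst high-intensity objects or normal cells. Normal cells were split into healthy, pyknosed or fragmented nuclei, and pyknosed cells into mitotic or apoptotic. Tubulin, mitochondrial-mass and membrane-permeability phenotypes are per cents of healthy-nucleus cells.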
# HEK-293T = assay: Multiplex assay against HEK293T; type: toxicity, cell-based; conditions: human, number of replicates 2; procedure, shortened: as §1
# [1] = 12 h, 1 µM, compound concentration 1 uM
# [2] = 12 h, 10 µM, compound concentration 10 uM
# [3] = 24 h, 1 µM, compound concentration 1 uM
# [4] = 24 h, 10 µM, compound concentration 10 uM
# [5] = 48 h, 1 µM, compound concentration 1 uM
# [6] = 48 h, 10 µM, compound concentration 10 uM
compound,measurement,setting,value
Cn1cc(-c2ccc(N(C(=O)NCc3ccccc3)[C@H]3CC[C@H](Nc4ccc(C#N)cn4)CC3)cc2)ccc1=O,Population Apoptotic (%),Fibroblast; [1],46%
same,Population Fragmented Nuclei (%),Fibroblast; [1],8% and 18%
same,Population Healthy Nuclei (%),Fibroblast; [1],72% and 60%
same,Population Hoechst High Intensity Objects (%),Fibroblast; [1],0%
same,Population Membrane Permeable-Phenotype (%),Fibroblast; [1],6%
same,Population Mitochondria Different-Phenotype (%),Fibroblast; [1],1% and 2%
same,Population Mitotic Cells (%),Fibroblast; [1],53%
same,Population Normal (%),Fibroblast; [1],100%
same,Population Pyknosed Nuclei (%),Fibroblast; [1],19% and 21%
same,Population Tubulin-Different-Phenotype (%),Fibroblast; [1],9% and 11%
same,Total Cell Count,Fibroblast; [1],155 and 181
same,Population Apoptotic (%),Fibroblast; [2],39% and 40%
same,Population Fragmented Nuclei (%),Fibroblast; [2],8% and 9%
same,Population Healthy Nuclei (%),Fibroblast; [2],55% and 72%
same,Population Hoechst High Intensity Objects (%),Fibroblast; [2],0%
same,Population Membrane Permeable-Phenotype (%),Fibroblast; [2],16% and 14%
same,Population Mitochondria Different-Phenotype (%),Fibroblast; [2],3%
same,Population Mitotic Cells (%),Fibroblast; [2],60% and 59%
same,Population Normal (%),Fibroblast; [2],99%
same,Population Pyknosed Nuclei (%),Fibroblast; [2],36% and 18%
same,Population Tubulin-Different-Phenotype (%),Fibroblast; [2],75% and 55%
same,Total Cell Count,Fibroblast; [2],249 and 273
same,Population Apoptotic (%),Fibroblast; [3],38% and 48%
same,Population Fragmented Nuclei (%),Fibroblast; [3],12% and 15%
same,Population Healthy Nuclei (%),Fibroblast; [3],73% and 64%
same,Population Hoechst High Intensity Objects (%),Fibroblast; [3],0%
same,Population Membrane Permeable-Phenotype (%),Fibroblast; [3],4% and 7%
same,Population Mitochondria Different-Phenotype (%),Fibroblast; [3],0% and 1%
same,Population Mitotic Cells (%),Fibroblast; [3],61% and 51%
same,Population Normal (%),Fibroblast; [3],99%
same,Population Pyknosed Nuclei (%),Fibroblast; [3],14% and 20%
same,Population Tubulin-Different-Phenotype (%),Fibroblast; [3],11%
same,Total Cell Count,Fibroblast; [3],149 and 180
same,Population Apoptotic (%),Fibroblast; [4],54% and 81%
same,Population Fragmented Nuclei (%),Fibroblast; [4],10%
same,Population Healthy Nuclei (%),Fibroblast; [4],44% and 47%
same,Population Hoechst High Intensity Objects (%),Fibroblast; [4],0%
same,Population Membrane Permeable-Phenotype (%),Fibroblast; [4],18%
same,Population Mitochondria Different-Phenotype (%),Fibroblast; [4],7% and 5%
same,Population Mitotic Cells (%),Fibroblast; [4],45% and 18%
same,Population Normal (%),Fibroblast; [4],99%
same,Population Pyknosed Nuclei (%),Fibroblast; [4],44% and 42%
same,Population Tubulin-Different-Phenotype (%),Fibroblast; [4],79% and 63%
same,Total Cell Count,Fibroblast; [4],231 and 271
same,Population Apoptotic (%),Fibroblast; [5],76% and 60%
same,Population Fragmented Nuclei (%),Fibroblast; [5],17% and 16%
same,Population Healthy Nuclei (%),Fibroblast; [5],68%
same,Population Hoechst High Intensity Objects (%),Fibroblast; [5],0%
same,Population Membrane Permeable-Phenotype (%),Fibroblast; [5],5% and 2%
same,Population Mitochondria Different-Phenotype (%),Fibroblast; [5],0%
same,Population Mitotic Cells (%),Fibroblast; [5],23% and 39%
same,Population Normal (%),Fibroblast; [5],100%
same,Population Pyknosed Nuclei (%),Fibroblast; [5],13% and 15%
same,Population Tubulin-Different-Phenotype (%),Fibroblast; [5],8% and 5%
same,Total Cell Count,Fibroblast; [5],154 and 186
same,Population Apoptotic (%),Fibroblast; [6],71% and 83%
same,Population Fragmented Nuclei (%),Fibroblast; [6],8% and 15%
same,Population Healthy Nuclei (%),Fibroblast; [6],36% and 28%
same,Population Hoechst High Intensity Objects (%),Fibroblast; [6],0% and 1%
same,Population Membrane Permeable-Phenotype (%),Fibroblast; [6],26% and 22%
same,Population Mitochondria Different-Phenotype (%),Fibroblast; [6],8% and 2%
same,Population Mitotic Cells (%),Fibroblast; [6],28% and 16%
same,Population Normal (%),Fibroblast; [6],99% and 98%
same,Population Pyknosed Nuclei (%),Fibroblast; [6],54% and 56%
same,Population Tubulin-Different-Phenotype (%),Fibroblast; [6],78% and 65%
same,Total Cell Count,Fibroblast; [6],233 and 237
same,Population Apoptotic (%),HEK-293T; [1],40% and 44%
same,Population Fragmented Nuclei (%),HEK-293T; [1],3% and 2%
same,Population Healthy Nuclei (%),HEK-293T; [1],83% and 84%
same,Population Hoechst High Intensity Objects (%),HEK-293T; [1],5%
same,Population Membrane Permeable-Phenotype (%),HEK-293T; [1],2% and 3%
same,Population Mitochondria Different-Phenotype (%),HEK-293T; [1],19% and 9%
same,Population Mitotic Cells (%),HEK-293T; [1],59% and 55%
same,Population Normal (%),HEK-293T; [1],94%
same,Population Pyknosed Nuclei (%),HEK-293T; [1],12%
same,Population Tubulin-Different-Phenotype (%),HEK-293T; [1],52% and 40%
same,Total Cell Count,HEK-293T; [1],571 and 680
same,Population Apoptotic (%),HEK-293T; [2],52% and 47%
same,Population Fragmented Nuclei (%),HEK-293T; [2],12% and 6%
same,Population Healthy Nuclei (%),HEK-293T; [2],71% and 78%
same,Population Hoechst High Intensity Objects (%),HEK-293T; [2],8% and 10%
same,Population Membrane Permeable-Phenotype (%),HEK-293T; [2],8% and 3%
same,Population Mitochondria Different-Phenotype (%),HEK-293T; [2],54% and 57%
same,Population Mitotic Cells (%),HEK-293T; [2],47% and 52%
same,Population Normal (%),HEK-293T; [2],91% and 89%
same,Population Pyknosed Nuclei (%),HEK-293T; [2],16% and 15%
same,Population Tubulin-Different-Phenotype (%),HEK-293T; [2],92% and 93%
same,Total Cell Count,HEK-293T; [2],474 and 388
same,Population Apoptotic (%),HEK-293T; [3],35% and 31%
same,Population Fragmented Nuclei (%),HEK-293T; [3],5% and 4%
same,Population Healthy Nuclei (%),HEK-293T; [3],86%
same,Population Hoechst High Intensity Objects (%),HEK-293T; [3],8% and 6%
same,Population Membrane Permeable-Phenotype (%),HEK-293T; [3],2% and 5%
same,Population Mitochondria Different-Phenotype (%),HEK-293T; [3],5% and 4%
